Source: PubChem BioAssay (several laboratories)
Compounds with a hit are over-represented: about 1.7% of the library has one in this group of screens.
HCV core dimer = HCV core protein dimerization inhibition; TR-FRET GST/Flag-core106 dimerization, 1536-well; inhibition, % at 5 µM; actives 0.33% (n = 300,000);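 active means inhibition above the mean of all tested compounds plus 3 SD, set per screening campaign, cut at about 45% in these data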
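System – GST-tagged and Flag-tagged HCV core protein residues 1-106 · Repeats – one well for each compound · Technique – TR-FRET 671 and 617 nm emission · Doses – one concentration, 5 µM, in 0.5% DMSO · Times – 4 h, 22.5 °C incubation · Also added – Eu donor and XL665 acceptor anti-tag antibodies · Measure – percent inhibition of core106 dimerization signal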
EBV gp42 block = blocks Epstein-Barr virus glycoprotein 42 binding | AID 1085 | actives 0.42% (n = 220,000) | Fluorescence polarization binding assay, mP read-out | inhibition, % (tested at 21.74 µM); in the data active means inhibition above about 50%
Target sequence (Q1HVG2 whole entry, looked up): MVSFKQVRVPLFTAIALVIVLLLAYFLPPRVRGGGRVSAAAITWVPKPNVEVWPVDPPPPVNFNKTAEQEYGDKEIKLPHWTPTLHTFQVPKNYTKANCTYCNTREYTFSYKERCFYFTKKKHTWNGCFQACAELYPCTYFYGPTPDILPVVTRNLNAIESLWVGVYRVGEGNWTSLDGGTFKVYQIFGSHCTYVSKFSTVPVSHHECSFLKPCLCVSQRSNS
HCV NS3 hel inh = inhibitors of Hepatitis C virus NS3 helicase | NS3 helicase DNA unwinding, Cy5 molecular beacon fluorescence | inhibition, % at 10.9 µM | actives 0.56% (n = 290,000);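 active means inhibition above the mean of all tested compounds plus 3 SD, set per campaign, cut at about 35% in these data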;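 further: 0% = DMSO wells and 100% = thioflavine S control wells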
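System: Hepatitis C virus NS3 helicase domain fragment enzyme | Reagent: Annealed dual-labelled DNA beacon duplex, ATP-started | Compound dosing: 10.9 µM single point, 0.8% DMSO | Incubation: 1 h reaction at 25 °C, ATP-initiated | Technique: Cy5 fluorescence | Evaluation: Percent inhibition from t60/t0 fluorescence ratio | Benchmarks: Low DMSO, high thioflavine S at 110 µM | Replication: Singlicate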
ZTA DNA inh = counter-screen for EBNA-1 inhibitors: inhibitors of Epstein-Barr virus ZTA; inhibition, % at 11 µM; actives 0.15% (n = 320,000); ZTA-DNA binding, fluorescence polarization; P03206; in the data active means inhibition above about 33%
Target sequence (P03206 whole entry, looked up): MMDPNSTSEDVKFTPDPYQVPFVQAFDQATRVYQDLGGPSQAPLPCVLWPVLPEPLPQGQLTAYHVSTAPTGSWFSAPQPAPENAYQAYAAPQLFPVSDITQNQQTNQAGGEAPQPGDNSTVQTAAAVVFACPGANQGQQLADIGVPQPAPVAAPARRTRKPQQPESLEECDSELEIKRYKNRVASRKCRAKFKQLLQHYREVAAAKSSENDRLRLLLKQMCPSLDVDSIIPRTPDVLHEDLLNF
MEX-5 binding = C. elegans MEX-5 TCR-2 RNA binding activity; MEX-5/FITC-TCR2 RNA binding, fluorescence polarization; stronger effect = lower value; actives 0.38% (n = 300,000); Q9XUB2; activity score (negative = inhibition of binding), % at 10 µM;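 active means inhibition past about -25% in most replicates, and total fluorescence under double the plate's negative control median, limit read from the data; inconclusive means replicates evenly split on the limit, or fluorescence at least double controls; inactive means too little inhibition in most replicates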;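 further: 0% = DMSO and -100% = 5 µM competing unlabeled TCR2 RNA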
EBNA-1 inh = blocks EBNA-1 binding to DNA. EBNA-1 DNA binding, fluorescence polarization. inhibition, % at 14.8 µM. actives 0.34% (n = 300,000); in the data active means inhibition above about 28%
NS3 helicase cf = confirmation of Hepatitis C virus NS3 helicase inhibitors; shares compounds with HCV NS3 hel inh; NS3 helicase DNA unwinding, Cy5 molecular beacon fluorescence; inhibition, % at 10.9 µM; actives 31% (n = 1,600);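 active means inhibition above the mean of all tested compounds plus 3 SD, cutoff set per campaign, cut at about 36% in these data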
DNA FID counter = counter-screen for HCV NS3 helicase inhibitors: DNA intercalator displacement; DNA fluorescent intercalator displacement, fluorescence; inhibition, % at 7.9 µM; actives 4% (n = 1,600); shares compounds with HCV NS3 hel inh; in the data active means inhibition above about 37%;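 further: 0% = vehicle and 100% = reference compound; higher means more displacement of ethidium bromide from the DNA hairpin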
DNA FID DR = DNA intercalator displacement in dose response; shares compounds with HCV NS3 hel inh; fluorescent intercalator displacement from DNA, fluorescence; IC50, µM; 120 tested, under 10 active; AID 2172; call rule not given here
* marks the source's active call; other numbers are inactive results; ? = inconclusive; . = no result given.

SMILES | HCV core dimer | EBV gp42 block | HCV NS3 hel inh | ZTA DNA inh | MEX-5 binding | EBNA-1 inh | NS3 helicase cf | DNA FID counter | others
CCCCN1C(=O)/C(=C/c2ccc(N3CCCCCC3)cc2)C(=O)NC1=S | 12 | -30 | 39* | 13 | -1 | 3 | 29 | 0
O=C(CCc1ccccc1)N1C[C@H]2C[C@@H](C1)c1cccc(=O)n1C2 | -1 | . | -14 | -3 | -2 | 3 | . | .
COc1ccc(N2C(=O)/C(=C/c3ccc(C)o3)C(=O)NC2=S)cc1 | . | . | -2 | . | -7 | . | . | .
CCCNC(=O)N1[C@H]2CC[C@@H]1C(C(=O)OC)=C(c1ccc(C(C)=O)cc1)C2 | . | . | . | 9 | . | . | . | .
O=C(/C=C/c1c[nH]c2ccccc12)c1c(O)n(CCc2ccccc2)c(=O)[nH]c1=O | 10 | -58 | 11 | 3 | -4 | 5 | . | .
Cc1ccc(N2C(=O)NC(=O)/C(=C\C=C\c3ccco3)C2=O)cc1C | 8 | -146 | 38* | 19 | 20 | -2 | 62* | 15 | DNA FID DR=>79
C=CCN1C(=O)NC(=O)/C(=C/C=C/c2ccccc2)C1=O | . | -9 | 1 | . | -7 | . | . | .
Cc1ccc(OCC(=O)N2CCN(C3CCC(c4ccccc4)CC3)CC2)cc1 (centres undefined) | 5 | -1 | -14 | -2 | 1 | 0 | . | .
O=C1NC(=O)N(Cc2ccccc2)C(=O)/C1=C\C=C\c1ccco1 | 15 | -109 | 42* | 5 | -4 | 3 | 23 | 12
Cc1nc2cc([N+](=O)[O-])ccc2c(=O)n1-c1cccc(Br)c1 | -2 | . | . | 17 | 0 | 14 | . | .
O=C1C2CCN(CC2)C12CC2c1ccc(C(F)(F)F)cc1 (centres undefined) | 1 | -17 | 39* | -7 | 1 | -15 | -8 | 20
CCN1C(=O)N(CC)C(=O)C2(Cc3ccccc3N3CCN(c4ccccc4)CC32)C1=O (centres undefined) | 6 | 0 | 45* | -12 | 0 | -9 | -20 | -32
O=C1NC(=O)C(=Cc2ccc(-c3ccc(S(=O)(=O)N4CCOCC4)cc3)o2)C(=O)N1 | 6 | . | 42* | 8 | ? | -1 | -5 | 1
C=CCN1C(=O)/C(=C/c2ccc(Br)s2)C(=O)NC1=S | -9 | . | 46* | -3 | 10 | -14 | 68* | 9
CN(C)C1C(=O)C(C(N)=O)=C(O)C2(O)C(=O)C3=C(O)c4c(O)cccc4C(C)(O)C3C(O)C12 (centres undefined) | -9 | . | 96* | -3 | -20 | 6 | 10 | 19
Cc1cc(/C=C2\C(=O)NC(=O)N(c3cccc(F)c3)C2=O)c(C)n1-c1ccc(C(=O)O)c(Cl)c1 | 14 | . | 16 | 4 | 1 | 0 | . | .
Cc1cc(/C=C2\C(=O)NC(=O)N(Cc3ccco3)C2=O)c(C)n1-c1ccc(C(=O)O)cc1 | 6 | -12 | 24 | 0 | -1 | -16 | . | .
CN1C(=O)/C(=C\c2ccc(N3CCCCCC3)cc2)C(=O)NC1=S | -6 | -16 | -2 | -12 | 1 | -7 | . | .
Cc1ccccc1-n1c(C)cc(/C=C2/C(=O)NC(=O)N(Cc3ccco3)C2=O)c1C | 29 | -15 | 40* | 13 | -1 | -5 | 4 | -15
O=c1cccc2n1CC1CNC[C@H]2C1 | -10 | . | . | 1 | . | -1 | . | .
Cc1ccc(-c2nc(N(C)C3CCN(C)CC3)c3ccccc3n2)cc1 | -1 | 6 | 38* | 3 | -1 | -3 | 17 | 84*
Cc1ccc(N2C(=O)NC(=O)/C(=C/c3ccc(-c4ccc(C(=O)O)c(Cl)c4)o3)C2=O)cc1 | 7 | -192 | 39* | 0 | -2 | 6 | 36* | 9
COc1ccc(CC(=O)Nc2ccc3c(C(F)(F)F)cc(=O)oc3c2)cc1OC | -1 | -4 | 59* | 8 | -1 | -1 | -13 | -21
Cc1ccc(N2C(=O)/C(=C/c3ccc(CN(CCC#N)S(C)(=O)=O)o3)C(=O)NC2=S)cc1C | 51* | -4 | 44* | 7 | -2 | -4 | 66* | 24
Cn1cc(C(=O)Cc2ccccc2)c2ccccc21 | -4 | -14 | 4 | -19 | 3 | 4 | . | .
SMILES | HCV core dimer | EBV gp42 block | HCV NS3 hel inh | ZTA DNA inh | MEX-5 binding | EBNA-1 inh | NS3 helicase cf | DNA FID counter | others
Cc1c(OC(=O)N(C)C)ccc2c1O/C(=C\c1ccco1)C2=O | . | . | 59* | . | -2 | . | -5 | -17
O=C1NC(=O)N(c2ccccc2)C(=O)/C1=C/C=C/c1ccco1 | 5 | -178 | 45* | 28 | 0 | 10 | -5 | 14
CCOc1ccc(N2C(=O)/C(=C/c3ccc(C)o3)C(=O)NC2=S)cc1 | 31 | . | 49* | 2 | -2 | -12 | 70* | -2
O=C1NC(=O)C(=Cc2ccc(Sc3ccccc3)o2)C(=O)N1 | 6 | -27 | 9 | 5 | 0 | 5 | . | .
Cc1ccc(/C=C2\C(=O)NC(=S)N(c3cccc(F)c3)C2=O)o1 | 18 | . | 37* | 18 | -8 | 11 | 65* | 5
Cc1ccc(N2C(=O)NC(=O)/C(=C\C=C\c3ccco3)C2=O)cc1 | 2 | -154 | 42* | 17 | -2 | -8 | 39* | 20
COC(=O)c1c2[n+](cc3cc(OC)c(OC)cc13)CCc1cc(OC)c(OC)cc1-2 | -8 | . | . | -18 | 0 | -2 | . | .
O=C1NC(=O)N(c2ccc(Cl)cc2)C(=O)/C1=C\c1ccc(Sc2nc3ccccc3[nH]2)o1 | 23 | -24 | 44* | -3 | 1 | 5 | 76* | -7
Cc1cccc(N2C(=O)NC(=O)/C(=C\C=C\c3ccco3)C2=O)c1 | -6 | -177 | 27 | 10 | -4 | 8 | . | .
CN1CCC(N(C)c2ncnc3ccc(Br)cc23)CC1 | . | -18 | -3 | . | . | . | . | .
CNC(=S)N(C)CCc1cc2c(c(OC)c1C=C1C(=O)NC(=O)NC1=O)OCO2 | 2 | -11 | -1 | 0 | 1 | 8 | . | .
Cc1ccc(-n2c(C)cc(/C=C3/C(=O)NC(=O)N(Cc4ccco4)C3=O)c2C)cc1 | 21 | 12 | 63* | 0 | -3 | 5 | 8 | -20
COc1ccc(-c2n(-c3ccccn3)c3ccccc3[n+]2-c2ccccn2)cc1 | . | -1 | 0 | . | -3 | . | . | .
CCn1c(C)cc(/C=C2\C(=O)NC(=O)N(c3ccccc3C)C2=O)c1C | 3 | -9 | 7 | 2 | -10 | 12 | . | .
Nc1nonc1OCCCCOc1nonc1N | -1 | -16 | 7 | -2 | -2 | -7 | . | .
C=CCN1C(=O)NC(=O)/C(=C/c2c(CCN(C)C(=O)c3ccccc3)cc3c(c2OC)OCO3)C1=O | 0 | . | 54* | 3 | -17 | -4 | -32 | -17
